In brackets after ≈: the same amount, converted by molar mass. Activity calls are given as the source filed them. The rule behind the calls is not given here.
Key:
Staphylococcus aureus [1] = test: AUBKC (0 to 24 hrs) in methicillin-resistant Staphylococcus aureus 33922 infected in in vitro pharmacokinetic model at 750 mg, iv every 8 hrs using 10^6 CFU/ml inoculum; format: functional
In short: (§1)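 Single-compartment dilutional in vitro PK model at 37°C in 10% Mueller-Hinton broth, stirred, flow 132 ml/h. […] Inoculum 10^6 CFU/ml added 45 min before dosing, or 10^8 CFU/ml run overnight. Viable counts with β-lactamase neutralisation. AUBKC by log-linear trapezoidal rule, at least triplicate.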

Staphylococcus aureus [2] = test: T>MIC for 2-log drop in count in methicillin-resistant Staphylococcus aureus 33829 in in vitro pharmacokinetic model after 24 hrs using 10^6 CFU/ml inoculum; format: functional
Staphylococcus aureus [3] = test: Antibacterial activity against methicillin-resistant Staphylococcus aureus 33820 by 10% MH broth method; format: functional
In short: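 Broth dilution MIC per CLSI, run in 10% Mueller-Hinton broth at nondoubling dilutions.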

Staphylococcus aureus [4] = test: Antibacterial activity against methicillin-sensitive Staphylococcus aureus; format: functional
Staphylococcus aureus [5] = test: T>MIC for 2-log drop in count in methicillin-sensitive Staphylococcus aureus 5956 in in vitro pharmacokinetic model after 24 hrs using 10^8 CFU/ml inoculum; format: functional
In short: (§2)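 Dose-ranging: 7–13 simulated regimens per strain giving T>MIC of 0–100% (MIC from 10% MHB), at 106 or 10^8 CFU/ml as stated.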

Staphylococcus aureus [6] = test: Antibacterial activity against methicillin-sensitive Staphylococcus aureus 5956 infected in in vitro pharmacokinetic model assessed as reduction in viable count at 1500 mg, iv every 8 hrs measured after 48 hrs using 10^6 CFU/ml inoculum; format: functional
Staphylococcus aureus [7] = test: Antibacterial activity against methicillin-resistant Staphylococcus aureus 33829 infected in in vitro pharmacokinetic model assessed as reduction in viable count at 1500 mg, iv every 8 hrs measured after 48 hrs using 10^6 CFU/ml inoculum; format: functional
In short: (§3)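 Single-compartment dilutional in vitro PK model, 10% Mueller-Hinton broth, 37°C, stirred, dilution 132 ml/h. […] Inoculum 10^6 CFU/ml (added 45 min pre-dose) or 10^8 CFU/ml (run overnight). Viable counts by spiral plating, beta-lactamase neutralization, detection limit 10^2 CFU/ml. At least triplicate.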

Staphylococcus aureus [8] = test: T>MIC for 4-log drop in count in methicillin-sensitive Staphylococcus aureus 5956 in in vitro pharmacokinetic model after 24 hrs using 10^8 CFU/ml inoculum; format: functional; in short: as §2
Staphylococcus aureus [9] = test: Antibacterial activity against methicillin-resistant Staphylococcus aureus 33829 infected in in vitro pharmacokinetic model assessed as time required to 99.9% killing at 750 mg, iv every 8 hrs using 10^6 CFU/ml inoculum; format: functional; in short: as §3
Staphylococcus aureus [10] = test: Antibacterial activity against methicillin-sensitive Staphylococcus aureus 5956 infected in in vitro pharmacokinetic model assessed as reduction in viable count at 750 mg, iv every 8 hrs measured after 36 hrs using 10^6 CFU/ml inoculum; format: functional
Staphylococcus aureus [11] = test: T>MIC for static effect in methicillin-resistant Staphylococcus aureus 33922 in in vitro pharmacokinetic model after 24 hrs using 10^6 CFU/ml inoculum; format: functional
Staphylococcus aureus [12] = test: AUBKC (0 to 48 hrs) in methicillin-resistant Staphylococcus aureus 33820 infected in in vitro pharmacokinetic model at 750 mg, iv every 8 hrs using 10^6 CFU/ml inoculum; format: functional; in short: as §1
Staphylococcus aureus [13] = test: Antibacterial activity against methicillin-resistant Staphylococcus aureus 33827 infected in in vitro pharmacokinetic model assessed as time required to 99% killing at 750 mg, iv every 8 hrs using 10^8 CFU/ml inoculum; format: functional; in short: as §3
Staphylococcus aureus [14] = test: Antibacterial activity against methicillin-resistant Staphylococcus aureus 33921 by 10% MH broth method; format: functional
In short: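 MIC by CLSI broth dilution, or by broth dilution in 10% Mueller-Hinton broth at nondoubling dilutions.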

Staphylococcus aureus [15] = test: Antibacterial activity against methicillin-resistant Staphylococcus aureus 33815 assessed as viable count at 4 times of MIC after 48 hrs using 10^6 CFU/ml inoculum; format: functional, organism-based
In short: (§4)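 Population analysis during tomopenem dose-ranging runs in the in vitro PK model (10^6 CFU/ml, T>MIC 0-100%). […] Growth counted as log CFU/ml, detection limit 2 log10.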

Staphylococcus aureus [16] = test: Antibacterial activity against methicillin-resistant Staphylococcus aureus 33829 assessed as viable count at 4 times of MIC after 48 hrs using 10^6 CFU/ml inoculum; format: functional, organism-based
Staphylococcus aureus [17] = test: Antibacterial activity against methicillin-resistant Staphylococcus aureus 33820 assessed as viable count at 2 times of MIC after 24 hrs using 10^6 CFU/ml inoculum; format: functional, organism-based
Staphylococcus aureus [18] = test: Antibacterial activity against methicillin-resistant Staphylococcus aureus 33829 in in vitro pharmacokinetic model assessed as viable count at 4 times of MIC; format: functional
In short: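 Preexposure population analysis: time-zero model samples plated on nutrient agar without drug and with drug at multiples of the 10% broth MIC. Growth reported as log CFU/ml, detection limit 2 log10.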

Staphylococcus aureus [19] = test: Antibacterial activity against methicillin-resistant Staphylococcus aureus 33922 infected in in vitro pharmacokinetic model assessed as reduction in viable count at 750 mg, iv every 8 hrs measured after 36 hrs using 10^8 CFU/ml inoculum; format: functional
Staphylococcus aureus [20] = test: Antibacterial activity against methicillin-resistant Staphylococcus aureus 33815 assessed as viable count at 2 times of MIC after 24 hrs using 10^6 CFU/ml inoculum; format: functional, organism-based; in short: as §4
Staphylococcus aureus [21] = test: AUBKC (0 to 48 hrs) in methicillin-sensitive Staphylococcus aureus 5956 infected in in vitro pharmacokinetic model at 750 mg, iv every 8 hrs using 10^6 CFU/ml inoculum; format: functional
Staphylococcus aureus [22] = test: Antibacterial activity against methicillin-resistant Staphylococcus aureus 33815 infected in in vitro pharmacokinetic model assessed as time required to 99.9% killing at 1500 mg, iv every 8 hrs using 10^8 CFU/ml inoculum; format: functional
In short: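 T99 and T99.9 were taken as the times for the count to fall 99% or 99.9% from time 0, using serial viable counts over 48 h. Inoculum was 10^8 CFU/ml, grown overnight in the model before dosing.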

[23] = Plasma protein binding in human; format: ADME, cell-free; settings: read-out: PPB
Staphylococcus aureus [24] = test: T>MIC in methicillin-resistant Staphylococcus aureus 33815 infected in vitro pharmacokinetic model at 750 mg, iv every 8 hrs; format: functional
Staphylococcus aureus [25] = test: Antibacterial activity against methicillin-resistant Staphylococcus aureus 33827 infected in in vitro pharmacokinetic model assessed as reduction in viable count at 750 mg, iv every 8 hrs measured after 12 hrs using 10^8 CFU/ml inoculum; format: functional; in short: as §3
Staphylococcus aureus [26] = test: AUBKC (0 to 48 hrs) in methicillin-resistant Staphylococcus aureus 33921 infected in in vitro pharmacokinetic model at 750 mg, iv every 8 hrs using 10^6 CFU/ml inoculum; format: functional; in short: as §1
Staphylococcus aureus [27] = test: Antibacterial activity against methicillin-resistant Staphylococcus aureus 33921 infected in in vitro pharmacokinetic model assessed as reduction in viable count at 750 mg, iv every 8 hrs measured after 24 hrs using 10^6 CFU/ml inoculum; format: functional
Staphylococcus aureus [28] = test: Antibacterial activity against methicillin-resistant Staphylococcus aureus 33827 infected in in vitro pharmacokinetic model assessed as reduction in viable count at 750 mg, iv every 8 hrs measured after 48 hrs using 10^6 CFU/ml inoculum; format: functional; in short: as §3

## C[C@@H](O)[C@H]1C(=O)N2C(C(=O)O)=C(S[C@H]3C[C@@H](C(=O)N4CC[C@H](NC(=O)CNC(=N)N)C4)N(C)C3)[C@H](C)[C@H]12 [TOMOPENEM]
Staphylococcus aureus [1]
  AUBC: 20.2 log10CFU/ml.hr
Staphylococcus aureus [2]
  fT>MIC: 20.8%
Staphylococcus aureus [3]
  MIC: 6 µg/mL (≈ 11.2 µM)
Staphylococcus aureus [4]
  MIC50: 0.12 µg/mL (≈ 0.223 µM)
  MIC90: 0.12 µg/mL (≈ 0.223 µM)
Staphylococcus aureus [5]
  fT>MIC: 7.4%
Staphylococcus aureus [6]
  log10CFU/ml: 4.4
Staphylococcus aureus [7]
  log10CFU/ml: 3.8
Staphylococcus aureus [8]
  fT>MIC: 20.1%
Staphylococcus aureus [9]
  Time: 12 h
Staphylococcus aureus [10]
  log10CFU/ml: 4.5
Staphylococcus aureus [11]
  fT>MIC: 1.3%
Staphylococcus aureus [12]
  AUBC: 28.6 log10CFU/ml.hr
Staphylococcus aureus [13]
  Time: 12 h
Staphylococcus aureus [14]
  MIC: 0.06 µg/mL (≈ 0.112 µM)
Staphylococcus aureus [15]
  Activity: Active
Staphylococcus aureus [16]
  Activity: Active
Staphylococcus aureus [17]
  Activity: inactive
Staphylococcus aureus [18]
  log10CFU/ml: 5.4
Staphylococcus aureus [19]
  log10CFU/ml: 5.5
Staphylococcus aureus [20]
  Activity: Active
Staphylococcus aureus [21]
  AUBC: 27.6 log10CFU/ml.hr
Staphylococcus aureus [22]
  Time: 24 h
[23]
  fraction unbound: > 0.9
Staphylococcus aureus [24]
  fT>MIC: 73%
Staphylococcus aureus [25]
  log10CFU/ml: 3.8
Staphylococcus aureus [26]
  AUBC: 41 log10CFU/ml.hr
Staphylococcus aureus [27]
  log10CFU/ml: 4
Staphylococcus aureus [28]
  log10CFU/ml: 3.3

Source: ChEMBL document CHEMBL1255300, “Pharmacodynamics of the antibacterial effect and emergence of resistance to tomopenem, formerly RO4908463/CS-023, in an in vitro pharmacokinetic model of Staphylococcus aureus infection” (Antimicrob Agents Chemother, 2008)
